# Myeloid diff 2: promotes myeloid progenitor differentiation; ER-HoxA9 myeloid progenitors, lysozyme-GFP differentiation, flow cytometry; 1% of 360,000 active; calls only at 10 µM;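 active = normalized GFP-positive differentiation at or above the plate's own cutoff, the solvent-only control mean plus 3 SD; inconclusive = no clear call, values can overlap the other calls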;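 also: cells exposed to compound for four days before flow analysis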
# Exocytosis inh: blocks lytic granule exocytosis; TALL-104 LAMP-1 surface exposure, flow cytometry; cells stimulated with thapsigargin and PMA; inhibition, % at 10 µM; 0.66% of 360,000 active;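 active = inhibition above about 55%, limit read from the data; inconclusive = no clear call, values can overlap the other calls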
# ATG4B inhibitor: blocks human ATG4B protease cleavage of LC3 substrate; ATG4B cleavage of LC3-PLA2, NBD-HPC fluorescence, 1 h; Q9Y4P1; inhibition, % at 8.33 µM; 0.51% of 340,000 active; AID 504462; in the data active = inhibition above about 40%
# Arrestin-AP2 inh: blocks beta-arrestin peptide binding to AP2 adaptin. 0.31% of 340,000 active. FITC-arrestin peptide / GST-AP2 beads, flow cytometry; AP2 beta2 appendage carries R879A mutation. AID 504490. inhibition, % at 10 µM;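 active = inhibition above a set limit, near 3 SD of compounds lacking own fluorescence, cut at about 54% in these data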;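 also: plate controls were DMSO wells for no effect and 5 µM unlabelled arrestin peptide for full effect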
#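 Material – AP2 appendage R879A on GSH beads · Buffer or medium – PBS with 0.05% Tween 20 and 0.1% BSA · Probe or stimulus – fluorescein-tagged arrestin peptide at 50 nM final · Incubation – compound with beads 12 min RT, then probe 1 h RT · Detection – high-throughput flow cytometry of beads, ex 488, em 535 nm · Evaluation – percent response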
# ABCB6 inh MLPCN: inhibitors of human ABC transporter ABCB6; Q9NP58; K562-ABCB6 porphyrin accumulation, flow cytometry, 1 h; active compounds read low; fluorescence ratio to DMSO, % at 10 µM; 0.19% of 360,000 active;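 active = fluorescence ratio to DMSO below 75%, the collection mean minus 3 SD; inconclusive = too few cells collected in the well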;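 also: signal is porphyrin accumulated inside mitochondria; 100% equals median channel fluorescence of DMSO control wells; lower ratio means ABCB6 inhibition with less porphyrin fluorescence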
# NRP1-CendR mod: alters CendR peptide binding to human NRP-1; O14786; 0.85% of 360,000 active; inhibition, % at 25 µM; AID 602438; FAM-RPARPAR peptide binding to NRP-1, fluorescence polarization;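 active = inhibition or corrected inhibition above about 18%, plus a signal ratio from 0.5 to 1.5, limit read from the data, passing the limit was not always enough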
# * marks the source's active call; other numbers are inactive results; i = inactive; ? = inconclusive; nt = no result shown; + = active, no number; ! = not confirmed by another sample. Shown are actives, neighbours in structure and some others; about 3.3% of the full set was active somewhere.
SMILES,Myeloid diff 2,Exocytosis inh,ATG4B inhibitor,Arrestin-AP2 inh,ABCB6 inh MLPCN,NRP1-CendR mod
NNC(=O)c1cccc(COc2ccccc2Br)c1,+,1,-10,7,88,6
CCCn1c(N)c(C(=O)CN(C)CC(=O)Nc2ccccc2C(F)(F)F)c(=O)[nH]c1=O,i,0,-7,3,99,4
O=C(N1CCN(c2ccccc2)CC1)C1(S(=O)(=O)c2ccc(Cl)cc2)CC1,+,-2,-17,6,95,7
S=c1[nH]nc(-c2cc(-c3ccccc3)n[nH]2)n1/N=C/C(Br)=C/c1ccccc1,nt,63*,-3,10,99,-5
CCC1(CC)C(=O)NN(c2ccccc2)C1=O,i,-1,-6,4,101,27*
CCCCCCCCCCCCN1[C@@H](CC(=O)OC)c2cc(F)ccc2S1(=O)=O,i,17,-6,5,94,26*
Cc1ccc(OCCC(=O)OCC(=O)c2c(N)n(CC(C)C)c(=O)n(C)c2=O)cc1,i,0,-52,-7,89,17*
Cc1ccc(-n2c(C)nnc2SCC(=O)N(C)C2CCS(=O)(=O)C2)cc1 (stereo unspecified),i,-1,-5,-9,93,12
Cc1ccc2nc(SCC(=O)NC3CCCc4ccccc43)[nH]c2c1 (stereo unspecified),i,-2,9,-11,94,14
C[C@H](c1ccccc1)N1C[C@H](COCc2ccccc2)Oc2cc(N3CC[C@@H](O)C3)ccc2S1(=O)=O,i,3,nt,nt,97,4
O=[N+]([O-])c1ccc(/C=N/N=C/c2ccc([N+](=O)[O-])o2)o1,?,63*,17,38,199,5
CCOc1cc(OCC)cc(C(=O)N2CCC[C@H]2C(=O)N2CCC[C@H]2C(=O)NCc2ccncc2)c1,i,12,nt,nt,98,6
COc1ccccc1N1CCN(C2CCCN(C(=O)Cn3cccn3)C2)CC1 (stereo unspecified),i,-1,18,-7,93,24*
CSc1nsc(/C=C/Nc2ccc(C)cc2)c1C#N,+,2,6,-18,nt,-174
CC1=NOC(=O)/C1=C\c1ccc(-c2ccccc2Br)o1,i,92*,16,-8,99,-76
COc1ccccc1NC(=O)c1ccccc1C(=O)N(C)Cc1ccccc1,i,0,1,5,96,7
Cc1ccc(F)cc1NC(=O)C1CC(=O)N(CCc2ccccc2)C1 (stereo unspecified),i,2,0,10,94,-2
CCOc1cc(/C=C2\N=C(SC)SC2=O)cc([N+](=O)[O-])c1OC(C)=O,i,2,31,9,95,0
Oc1ccc(Oc2ccc(Oc3ccc(O)cc3)cc2)cc1,+,8,-2,18,99,-9
Cc1sc2nc(CN3CCN(S(=O)(=O)c4cccc5nonc45)CC3)[nH]c(=O)c2c1C,i,1,-14,10,24*,6
CN(Cc1ccccn1)C(=O)c1cc(COc2ccc(F)cc2Cl)on1,i,18,nt,nt,97,5
COc1ccc(-c2nc3ccccc3c(=O)n2N)cc1,i,0,9,0,98,5
Cc1ccc(S(=O)(=O)N2CCCCC2C(=O)O)s1 (stereo unspecified),i,-2,-5,23,106,46*
Cc1ccc(C(=O)NNC(=O)CSc2nnc(C3CC3)n2C)cc1,i,9,6,9,96,-2
O=C(/C=C/c1ccco1)Oc1cc(Br)cc(/C=N/NC(=O)c2ccccc2O)c1,?,78*,27,13,97,-11
SMILES,Myeloid diff 2,Exocytosis inh,ATG4B inhibitor,Arrestin-AP2 inh,ABCB6 inh MLPCN,NRP1-CendR mod
Cc1c(N=C/C=C2/N(C)c3ccccc3C2(C)C)c(=O)n(-c2ccccc2)n1C,+!,11,-7,8,95,-4
CC(C)C1=NOC(C(=O)N2CCC(N3CCC(C(=O)N4CCOCC4)CC3)CC2)C1 (stereo unspecified),i,-3,-1,9,228,-8
OCC1(CO)CCCC(CO)(CO)C1O,i,-6,-5,6,94,19
CC1=Nc2ccc(C)cc2/C1=C/c1c(N)n2oc(C)cc2nc1=O,+!,-14,4,46,113,-74
CCCNC(=O)C1(CC2CC(c3ccccc3)=NO2)CCN(C(=O)c2ccccc2)CC1 (stereo unspecified),i,-14,-8,3,98,27*
Cc1nc2ccccc2n1CCCOc1ccccc1,i,1,1,22,95,-8
Cc1ccc(-c2nc3ccc(Cl)cn3c2Cc2cccc(Cl)c2)cc1,i,-4,nt,nt,102,-17
CN1Cc2c(N)cccc2C(c2ccccc2)C1 (stereo unspecified),i,-1,0,1,103,30*
CC(=O)N1CCc2cc(S(=O)(=O)NCC(=O)NCc3ccc(F)cc3)ccc21,i,2,2,48,91,-4
C[C@@H](c1ccccc1)N1C[C@H](COCc2ccccc2)Oc2cc(N3CC[C@@H](O)C3)ccc2S1(=O)=O,+,19,nt,nt,98,4
CC(=O)c1ccc(OC(=O)c2nc(-c3ccccc3)oc2C)cc1,i,-4,7,18,94,4
O=C(c1ccc(S(=O)(=O)N2CCOCC2)cc1)N1CCN(c2ccccc2F)CC1,i,-2,-9,2,95,2
Cc1c(NC(=S)/C=C2\N(C)c3ccccc3C2(C)C)c(=O)n(-c2ccccc2)n1C,+,13,-1,1,208,-11
COC(=O)c1ccc2nc(-c3ccco3)c(Cc3ccccc3)n2c1,i,25,nt,nt,101,-36
CC1CC(C)CN(C(=O)c2ccc3c(=O)n(Cc4ccc5c(c4)OCO5)c(=S)[nH]c3c2)C1 (stereo unspecified),i,-1,101*,3,98,-4
Cc1ccccc1NC(=O)N(O)C1(C#N)CCCCC1,?,-5,0,3,89,12
Cc1nn(C)c(C(=O)Sc2cccc(Cl)c2)c1[N+](=O)[O-],i,64*,-2,-7,94,8
COC(=O)c1cc(C(=O)OC)n(Cc2ccc(Br)cc2)n1,i,-1,2,4,84,32*
CC(C)=N/N=C1/NC(=O)C(c2ccc(Cl)cc2)S1 (stereo unspecified),i,-7,0,-13,107,-6

# Assay outcomes (PubChem)
